From ChEMBL document CHEMBL1144018, “SAR studies of capsazepinoid bronchodilators. Part 2: Chlorination and catechol replacement in the A-ring” (Bioorg Med Chem, 2008)

Organism: Homo sapiens
Assay: Bronchorelaxing effect on LTD4-contracted small human lung airways assessed as remaining contraction at 10 uM after 1.5 hrs relative to control
Type: functional
How it was run: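 Human small airways (0.5–1.5 mm diameter) from lung cancer patients, in vitro. Each preparation contracted with 10 nM LTD4 untreated, then again after 1.5 h exposure to 10 µM test compound. Value is the percent of the full LTD4 contraction that remains, given as arithmetic mean ± SEM with n in parentheses.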

| SMILES | Activity |
| --- | --- |
| Oc1cc2c(c(Cl)c1O)CN(C(=S)NCCc1ccc(Cl)cc1)CC2 | 49% |
| Oc1cc2c(cc1Cl)CN(C(=S)NCCc1ccc(Cl)cc1)CCC2 | 49% |
| CC1c2c(Cl)c(O)c(O)c(Cl)c2CCN1C(=S)NCCc1ccc(Cl)cc1 (stereo unspecified) | 48% |
| Oc1cc2c(cc1Cl)CN(C(=S)NCCc1ccc(Cl)cc1)CC2 | 73% |
| Oc1c(Cl)cc2c(c1Cl)CN(C(=S)NCCc1ccc(Cl)cc1)CC2 | 57% |
| Nc1ccc2c(c1)CN(C(=S)NCCc1ccc(Cl)cc1)CC2 | 79% |
| Oc1c(O)c(Cl)c2c(c1Cl)CCN(C(=S)NCCc1ccc(Cl)cc1)C2Cc1ccccc1 (stereo unspecified) | 84% |
| Oc1ccc2c(c1Cl)CCN(C(=S)NCCc1ccc(Cl)cc1)C2 | 69% |
| Oc1c(Cl)cc2c(c1Cl)CCCN(C(=S)NCCc1ccc(Cl)cc1)C2 | 30% |
| Oc1c(O)c(Cl)c2c(c1Cl)CCN(C(=S)NCCc1ccc(Cl)cc1)CC2 | 29% |
| Oc1c(O)c(Cl)c2c(c1Cl)CCCN(C(=S)NCCc1ccc(Cl)cc1)C2 | 38% |
| Oc1cc2c(c(Cl)c1O)CCN(C(=S)NCCc1ccc(Cl)cc1)C2 | 40% |
| CC1Cc2c(Cl)c(O)c(O)c(Cl)c2CN1C(=S)NCCc1ccc(Cl)cc1 (stereo unspecified) | 31% |
| Oc1cc2c(cc1Cl)CCN(C(=S)NCCc1ccc(Cl)cc1)C2 | 69% |
| S=C(NCCc1ccc(Cl)cc1)N1CCc2ccccc2C1 | 83% |
| CS(=O)(=O)Nc1ccc2c(c1)CCN(C(=S)NCCc1ccc(Cl)cc1)C2 | 75% |

| SMILES | Activity |
| --- | --- |
| N#Cc1cc2c(cc1C#N)CN(C(=S)NCCc1ccc(Cl)cc1)CC2 | 84% |
| Oc1ccc2c(c1Cl)CN(C(=S)NCCc1ccc(Cl)cc1)CCC2 | 46% |
| Nc1ccc2c(c1)CCN(C(=S)NCCc1ccc(Cl)cc1)C2 | 62% |
| Oc1cc2c(cc1Cl)CCCN(C(=S)NCCc1ccc(Cl)cc1)C2 | 56% |
| COC(=O)c1cc2c(cc1C(=O)OC)CN(C(=S)NCCc1ccc(Cl)cc1)CC2 | 87% |
| Oc1c(O)c(Cl)c2c(c1Cl)CN(C(=S)NCCc1ccc(Cl)cc1)C2 | 31% |
| Oc1cc2c(c(Cl)c1O)CCCN(C(=S)NCCc1ccc(Cl)cc1)C2 | 64% |
| O=C(O)c1cc2c(cc1C(=O)O)CN(C(=S)NCCc1ccc(Cl)cc1)CC2 | 99% |
| Oc1cc2c(c(Cl)c1O)CN(C(=S)NCCc1ccc(Cl)cc1)CCC2 | 63% |
| Oc1cc2c(c(Cl)c1O)CN(C(=S)NCCc1ccc(Cl)cc1)C2 | 65% |
| Oc1ccc2c(c1Cl)CCCN(C(=S)NCCc1ccc(Cl)cc1)C2 | 67% |
| CS(=O)(=O)Nc1ccc2c(c1)CN(C(=S)NCCc1ccc(Cl)cc1)CC2 | 72% |
| Oc1ccc2c(c1Cl)CN(C(=S)NCCc1ccc(Cl)cc1)CC2 | 47% |
| Oc1c(Cl)cc2c(c1Cl)CCN(C(=S)NCCc1ccc(Cl)cc1)C2 | 55% |
| Oc1c(O)c(Cl)c2c(c1Cl)CCN(C(=S)NCCc1ccc(Cl)cc1)C2 | 14% |
